The results in this text go back to ChEMBL document CHEMBL1833821, “Defining the structural parameters that confer anticonvulsant activity by the site-by-site modification of (R)-N'-benzyl 2-amino-3-methylbutanamide” (J Med Chem, 2011).

Series [1] concerns Mus musculus. In words: Anticonvulsant activity in ip dosed albino CF1 mouse assessed as protection against maximal electroshock-induced seizures in presence of 50 miliamperes of electric current. In kind it is functional. In outline:
(§1)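 Adult male albino CF-1 (Carworth Farms No. 1) mice dosed ip under NINDS ASP; MES test. Compounds with sufficient activity got a dose-response curve (4–6 doses, n = 8 per dose) at the time of peak effect (h, bracketed).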
On the technique in general: In the maximal electroshock model the usual endpoint is tonic extension of the hind limbs.

Series [2] relates to Mus musculus. Briefly: Anticonvulsant activity in ip dosed albino CF1 mouse assessed as time of peak effect by maximal electroshock seizures test in presence of 50 miliamperes of electric current. It counts as functional. The method, boiled down: as §1
Series [3] can be described thus: Neurotoxicity in ip dosed albino CF1 mouse assessed as minimal motor coordination impairment by rotarod test. In kind it is toxicity, organism-based. To be noted: in vivo. (In general: Falling from the rotarod earlier than controls is read as motor impairment.)
For series [4], the species on record is Mus musculus. Briefly: Protective index, ratio of TD50 for albino CF1 mouse by rotarod test to ED50 for albino CF1 mouse by maximal electroshock seizures test. It counts as functional. The method, boiled down: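 Mouse protective index calculated as rotorod TD50 divided by MES ED50, both from ip dosing of male CF-1 mice at the NINDS ASP.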
The test system of series [5] is Rattus norvegicus. In words: Anticonvulsant activity in po dosed albino Sprague-Dawley rat assessed as protection against maximal electroshock-induced seizures in presence of 150 miliamperes of electric current. It counts as functional. The method, boiled down: (§2)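 Adult male albino Sprague-Dawley rats dosed orally under NINDS ASP; MES test. ED50 in mg/kg, with time of testing noted in hours in brackets.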

Series [6] has as its system Rattus norvegicus. In words: Anticonvulsant activity in po dosed albino Sprague-Dawley rat assessed as time of peak effect by maximal electroshock seizures test in presence of 150 miliamperes of electric current. In kind it is functional. The method, boiled down:
as §2

Series [7] is described as follows: Neurotoxicity in po dosed albino Sprague-Dawley rat. It counts as toxicity, organism-based. To be noted: in vivo. The method, boiled down:
(§3)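 Adult male albino Sprague-Dawley rats given compound orally under NINDS ASP. Behavioral toxicity was scored by the positional sense test or the gait and stance test. TD50 in mg/kg, with time in hours bracketed.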

Series [8] has as its system Rattus norvegicus. Briefly: Behavioral toxicity in po dosed albino Sprague-Dawley rat assessed as time of peak effect. It counts as organism-based. As to conditions: in vivo. In outline: as §3
In series [9] the test system is Mus musculus. In words: Neurotoxicity in ip dosed albino CF1 mouse assessed as time of peak effect by rotarod test. In kind it is toxicity, organism-based. To be noted: in vivo.
Series [10] has as its system Mus musculus. In words: Anticonvulsant activity in ip dosed albino CF1 mouse assessed as protection against subcutaneous metrazol-induced seizures. In kind it is functional, organism-based. In outline: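 Male albino CF-1 mice dosed ip under NINDS ASP; subcutaneous pentylenetetrazol (Metrazol) seizure threshold test.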
For series [11], the species on record is Rattus norvegicus. Briefly: Protective index, ratio of TD50 for albino Sprague-Dawley rat to ED50 for albino Sprague-Dawley rat by maximal electroshock seizures test. It counts as functional. The method, boiled down: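 Rat protective index calculated as behavioral toxicity TD50 divided by MES ED50, both after oral dosing of male Sprague-Dawley rats at the NINDS ASP.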

The test system of series [12] is Mus musculus. Briefly: Anticonvulsant activity in ip dosed NMRI mouse assessed as protection against maximal electroshock-induced seizures after 30 mins in presence of 50 miliamperes of electric current. To be noted: 0.5 h. It counts as functional.

Structures are written as SMILES. Activity calls are given as the source filed them.

As to `CC(C)[C@@H](N)C(=O)NCCCCc1ccccc1`, the ED50 – broadly, the dose at which the effect has come halfway, by size or by number of responders – was 11 mg/kg in [1] and greater than 30 mg/kg in series [5]. The Time in [2], in series [6], in [8] and in [9] was 0.25 h in each case. Moreover, the TD50 (in general, the 50% point of the dose-response relation for the toxic effect studied) is 38 mg/kg in [3] and greater than 30 mg/kg in [7]. For the same compound, in series [4], the PI is recorded as 3.5. For the same compound, the outcome in series [10] was inactive.

For `CC(C)[C@@H](N)C(=O)NCCc1ccc(F)cc1`, in series [1], the ED50 was 10 mg/kg. Further, in series [3], the TD50 is 30 mg/kg.

Consider `CC(C)[C@@H](N)C(=O)NCCc1ccccc1`, for which the ED50 in [1] is 10 mg/kg; in [5], less than 30 mg/kg. For the same compound, the Time in [2] was found to be 0.25 h; in series [6], 0.25 h; in [8] it was 0.24 h; in [9], 0.25 h. Moreover, the TD50 is 50 mg/kg in series [3] and greater than 30 mg/kg in [7]. Moreover, in series [4], the PI is given as 5. Besides, the outcome in series [10] was inactive.

Turning to `CC(C)[C@@H](N)C(=O)NCC1CCCCC1`, the results for the ED50 in series [1] and in [5] were 30 mg/kg and 15 mg/kg, respectively. In addition, the Time in series [2] was 0.5 h; in [6] it was 0.25 h; in [8], 0.25 h; in series [9], 0.5 h. Also, the TD50 in series [3] is 100 mg/kg; in series [7] it was greater than 30 mg/kg. The result in series [10] was inactive.

Consider `CC(C)[C@@H](N)C(=O)NCCCc1ccccc1`, for which the ED50 is 16 mg/kg in series [1] and less than 30 mg/kg in series [5]. For the same compound, the Time in series [2], in series [6], in series [8] and in series [9] was 0.25 h in each case. The results for the TD50 in series [3] and in series [7] were 43 mg/kg and greater than 30 mg/kg, respectively. The PI in series [4] turned out to be 2.7. The result in series [10] was inactive.

Consider `O=C1NC(=O)C(c2ccccc2)(c2ccccc2)N1` [PHENYTOIN], for which the Time in [2] came out at 2 h; in [6] it was 4 h; in [9], 0.25 h. For the same compound, the ED50 in series [5] stood at 30 mg/kg. In series [7], this compound registered a TD50 greater than 3000 mg/kg.

Consider `CC(C)[C@@H](N)C(=O)NCCc1ccccc1F`, for which the ED50 in series [1] was determined as 27 mg/kg. The Time in [2] amounted to 0.25 h; in [6], 4 h; in series [9] it was 0.25 h. Further, the TD50 came to 79 mg/kg in [3] and 500 mg/kg in series [7]. Further, the PI in series [4] is 2.9; in series [11], greater than 25.

Take `CC(C)[C@@H](N)C(=O)NCCc1cccc(F)c1`: the ED50 was found to be 20 mg/kg in series [1] and 38 mg/kg in series [5]. The Time in series [2] was 0.25 h; in [6], 0.5 h; in series [9], 0.25 h. The TD50 is 67 mg/kg in series [3] and greater than 500 mg/kg in series [7]. Moreover, the PI in series [4] is given as 3.4.

Regarding `CC[C@H](C)C(=O)NCc1ccccc1`, the ED50 is 100 mg/kg in [1] and greater than 30 mg/kg in series [5]. Besides, the Time is 0.5 h in series [2], 0.25 h in series [6], 0.25 h in [8] and 0.5 h in series [9]. The TD50 in [3] was 300 mg/kg; in [7], greater than 30 mg/kg.

As for `CC(C)[C@@H](N)C(=O)NCc1ccccc1OC(F)(F)F`, the ED50 came out at 9.2 mg/kg in series [1] and 33 mg/kg in series [5]. Further, the Time in [2] is 0.25 h; in series [6], 0.5 h; in [9], 0.25 h. Further, the values for the TD50 in series [3] and in [7] were 51 mg/kg and greater than 500 mg/kg, respectively. Besides, the PI in series [4] was 5.5; in series [11], greater than 15. Moreover, in [10], the result was inactive.

Consider `CC(C)[C@@H](N)C(=O)NCc1cccc(OC(F)(F)F)c1`, for which the ED50 in series [1] was 7.1 mg/kg; in series [5], 10 mg/kg. For the same compound, the Time in series [2] was 0.25 h; in series [6], 1 h; in series [8] it was 1 h; in series [9] it was 0.25 h. In addition, the TD50 in series [3] is 30 mg/kg; in series [7] it was 43 mg/kg. The PI in [4] was 4.2; in [11] it was 4.3. Also, in series [10], the result was inactive.

`CC(=O)NC(C(=O)NCc1ccccc1)c1ccccc1` (racemic): the ED50 in [1] was 20 mg/kg.

On to `CCCC(CCC)C(=O)[O-].[Na+]` [VALPROATE SODIUM], for which the ED50 in series [1] amounted to 270 mg/kg. For the same compound, the Time in series [2] worked out at 0.5 h; in [6] it was 0.5 h; in series [8] it was 0.5 h; in [9], 0.25 h.

On to `CCC1(c2ccccc2)C(=O)NC(=O)NC1=O` [PHENOBARBITAL], for which the median effective dose (ED50) in series [1] was found to be 22 mg/kg; in [5], 9.1 mg/kg. Also, the Time in [2] came to 1 h; in series [6], 5 h; in [8], 0.5 h; in [9], 0.5 h. Further, the figures for the PI in [4] and in [11] were 3 and greater than 100, respectively.

As to `CC(C)[C@H](C(=O)NCc1ccccc1)N(C)C`, the ED50 in series [1] was 30 mg/kg. Also, the Time in series [2] and in [9] was 0.5 h in each case. Moreover, the TD50 in series [3] came out at 100 mg/kg. The outcome in series [10] was inactive.

Turning to `CC(C)[C@@H](N)C(=O)OCc1ccccc1`, the ED50 was greater than 300 mg/kg in series [1] and greater than 30 mg/kg in series [5]. The Time in series [2] worked out at 0.5 h; in series [6], 0.25 h; in [8], 0.25 h; in [9] it was 0.5 h. The TD50 in series [3] is greater than 300 mg/kg; in series [7], greater than 30 mg/kg. In addition, the result in [10] was inactive.

Take `CC(C)[C@@H](N)C(=O)CCc1ccccc1.Cl`: in [1], the ED50 stood at 30 mg/kg. For the same compound, in series [3], the TD50 was 100 mg/kg. In [10], the outcome was inactive.

Take `CN[C@@H](C(=O)NCc1ccccc1)C(C)C`: the ED50 in [12] was determined as 25 mg/kg.

On to `CCC(C)C(=O)NCc1ccccc1` (racemic), for which the ED50 in series [1] was 56 mg/kg; in series [5], 51 mg/kg. Further, the Time in [2] is 0.25 h; in series [6], 0.5 h; in series [9], 0.25 h. Besides, the TD50 is 165 mg/kg in series [3] and greater than 500 mg/kg in series [7]. Besides, the PI is recorded as 2.9 in series [4] and greater than 9.8 in [11]. For the same compound, the result in [10] was inactive.

Turning to `COC[C@@H](NC(C)=O)C(=O)NCc1ccccc1` [LACOSAMIDE], the Time in series [2] came out at 0.5 h; in series [6], 2 h; in series [9] it was 0.25 h. In addition, the PI in [4] is 6. For the same compound, in series [7], the TD50 was greater than 500 mg/kg.

On to `CC(C)[C@@H](N)CNCc1ccccc1`, for which the results for the ED50 in series [1] and in series [5] were 30 mg/kg and greater than 30 mg/kg, respectively. Also, the Time in [2] is 0.5 h; in series [6], 0.25 h; in series [8] it was 0.25 h; in [9], 0.5 h. Further, the TD50 in [3] is 100 mg/kg; in series [7] it was greater than 30 mg/kg. Also, in series [10], the result was inactive.

`CC(C)[C@@H](N)C(=O)Nc1ccccc1`: in series [1], the ED50 is 30 mg/kg. The Time in series [2] and in series [9] was 0.5 h each time. Also, in series [3], the TD50 was greater than 30 mg/kg. In [10], the outcome was inactive.

With `CC(C)[C@@H](N)C(=S)NCc1ccccc1`, the values for the ED50 in series [1] and in [5] were 30 mg/kg and less than 30 mg/kg, respectively. For the same compound, the Time in [2] worked out at 0.5 h; in series [6], 0.5 h; in [8], 0.25 h; in series [9], 0.5 h. For the same compound, the results for the TD50 in [3] and in series [7] were 30 mg/kg and greater than 30 mg/kg, respectively. In addition, the result in [10] was inactive.

For `CCCC(=O)NCc1ccccc1`, the TD50 was 100 mg/kg in [3] and greater than 30 mg/kg in series [7]. Also, the Time in series [9] stood at 0.5 h.

For the compound `CC[C@@H](O)C(=O)NCc1ccccc1`, the ED50 was 100 mg/kg in series [1] and greater than 30 mg/kg in [5]. Besides, the Time came out at 0.5 h in series [2], 0.25 h in series [6], 0.25 h in series [8] and 0.5 h in series [9]. For the same compound, the TD50 is 100 mg/kg in series [3] and greater than 30 mg/kg in series [7]. The outcome in series [10] was inactive.
